From PubChem BioAssay come the findings set out here.

The source made the active and inactive calls.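 Rule for the calls, unless noted: active = a full or partial loss of lipid-probe fluorescence in the fish gall bladder, intestine or both, judged by eye; inactive = no fluorescence loss, or compound toxic to the fish.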

Assay [1] is described as follows: inhibitors of TNFa-induced NFkB p65 translocation, primary screen, imaging, HUVEC, MLSMR starter and 10KST1 sets (AID 438;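 active = inhibition above 20% together with a positive visual image hit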;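 note: compound added about 3h40 before a 20 min TNFalpha stimulation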;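 for inhibition: signal is the nuclear over cytoplasmic p65 intensity ratio per well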). The conditions noted are these: HUVEC TNFa-induced p65 nuclear translocation; cell count: measured here: nuclei count (cytotoxicity indicator), at 2.08 µM; inhibition: at 2 µM, stronger effect = higher value, 0% TNFa-plus-vehicle, 100% no-TNFa wells.
Assay [2] can be described thus: inhibitors of mutant huntingtin aggregation, primary screen, imaging, exon1htt(103Q)mCFP cells, high-content imaging (AID 483;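 active = visual image review flags a hit and inhibition of aggregation exceeds 20%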;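 note: compound exposure lasted 3 days before fixation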;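 for nuclei count: percent of the per-plate median nuclei count of sample wells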). The conditions noted are these: exon1htt(103Q)mCFP cell line, aggregate imaging, at 2 µM; inhibition of aggregation: stronger effect = higher value; nuclei count: measured here: cell count, toxicity.
Assay [3] in a line: inhibitors of E-selectin induction by TNFa, primary screen, imaging, HUVEC, immunofluorescence, MLSMR starter and 10KST1 sets (AID 487;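 active = visually confirmed hit in the image check and inhibition above 20%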;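 for inhibition: signal is fraction of cell area covered by stained E-selectin grains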;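 for nuclei count: 100% = median nuclei count of all wells on the same plate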). Particulars: HUVEC TNFalpha-induced E-selectin immunofluorescence imaging, at 2 µM; inhibition: stronger effect = higher value; nuclei count: measured here: cell number, toxicity.
The target in assay [4] is Voltage-gated potassium channel subunit beta-2 (Rattus norvegicus) (UniProt P62483). Put plainly: KvBeta enzyme negative modulators, primary screen, biochemical, NADPH fluorescence (AID 622;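 active = fluorescence slope higher than the sample average by over 3 SD, cut at about -0.22 in these data, passing the limit was not always enough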;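 note: slope of raw intensity against log time taken from 70 to 1610 s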). The conditions noted are these: recombinant KvBeta, 4-cyanobenzaldehyde reduction, at 10 µM, stronger effect = higher value.
Chain of Voltage-gated potassium channel subunit beta-2 (Rattus norvegicus) (P62483 whole entry, looked up): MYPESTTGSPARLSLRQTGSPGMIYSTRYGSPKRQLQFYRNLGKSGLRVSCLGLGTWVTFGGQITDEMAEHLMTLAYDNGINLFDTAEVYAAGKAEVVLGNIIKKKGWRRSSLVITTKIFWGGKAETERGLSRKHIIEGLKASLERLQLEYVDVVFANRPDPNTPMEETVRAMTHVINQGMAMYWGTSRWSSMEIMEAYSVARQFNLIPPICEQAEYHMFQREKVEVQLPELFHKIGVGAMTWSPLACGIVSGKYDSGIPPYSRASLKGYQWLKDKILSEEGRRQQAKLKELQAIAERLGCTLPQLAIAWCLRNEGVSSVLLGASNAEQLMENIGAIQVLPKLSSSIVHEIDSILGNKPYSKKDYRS
Assay [5] shares this target. Nature of the assay: KvBeta positive modulators, primary screen, biochemical, NADPH fluorescence (AID 623;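 active = NADPH fluorescence slope more negative than the mean of all samples by about 3 SD, 99.7% confidence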;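 note: fluorescence intensity change per second fitted from 20 to 320 s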). The conditions noted are these: Recombinant KvBeta, NADPH fluorescence decrease slope, 10 min; at 10 µM; stronger effect = lower value.
The target in assay [6] is Alpha-2C adrenergic receptor (Homo sapiens) (UniProt P18825). Put plainly: modulators of alpha2C/GIRK thallium flux, primary screen, cell-based, HEK293 alpha2C/GIRK1/2 (AID 624;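 active = fluorescence slope after compound addition differing from the mean of all screened samples at 99.7% confidence, in either direction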;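 note: slope of fluorescence ratio to pre-addition baseline per second over 15 to 24 s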). The conditions noted are these: thallium flux BTC fluorescence, at 10 µM, actives lie on both sides.
Chain of Alpha-2C adrenergic receptor (Homo sapiens) (P18825 whole entry, looked up): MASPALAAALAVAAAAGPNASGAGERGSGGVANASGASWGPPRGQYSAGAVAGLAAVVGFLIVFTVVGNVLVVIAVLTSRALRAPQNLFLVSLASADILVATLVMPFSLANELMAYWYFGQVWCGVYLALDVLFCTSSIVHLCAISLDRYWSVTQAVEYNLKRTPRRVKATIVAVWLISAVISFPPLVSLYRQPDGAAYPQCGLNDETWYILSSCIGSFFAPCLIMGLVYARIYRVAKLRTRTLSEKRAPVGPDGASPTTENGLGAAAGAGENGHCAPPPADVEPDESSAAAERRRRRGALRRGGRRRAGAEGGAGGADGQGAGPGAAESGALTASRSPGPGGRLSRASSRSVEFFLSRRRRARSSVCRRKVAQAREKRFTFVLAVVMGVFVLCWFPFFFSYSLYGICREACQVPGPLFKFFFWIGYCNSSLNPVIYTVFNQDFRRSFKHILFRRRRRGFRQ
Assay [7] in a line: inhibitors of larval lipid processing in zebrafish, primary screen, whole organism, PED6 fluorescence, gall bladder and intestine (AID 686).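 Note: larvae 5 to 7 days old with five fish per well; signal comes from phospholipase A2 cleavage of quenched PED6 carried via bile; overnight exposure to compound and PED6 before scoring.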 Particulars: Zebrafish larvae PED6 lipid processing, fluorescence scoring; screened at 20 µM (by protocol). A digest of the protocol:
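System: live zebrafish larvae aged 5-7 days, whole organism; measure: graded gall bladder and intestinal fluorescence inhibition per well; incubation: overnight exposure; reagent: ingested quenched lipid PED6 at 100 nM; signal: By-eye fluorescence microscopy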

Assay [8] can be described thus: inhibitors of Sendai virus-induced IRF3 signaling, primary screen, TLR/RLR signaling modifier project, cell-based, Sendai virus stimulus, luciferase, 10K MLSCN set (AID 602276;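 active = inhibition at or above 50% at 10 µM; inactive = inhibition below 50%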;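 note: firefly luciferase from ISG56 promoter only with Renilla not read in this screen; 0% = Sendai virus plus DMSO and 100% = medium plus DMSO without virus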). Particulars: HEK293 RL24 IRF3 luciferase reporter, at 10 µM, stronger effect = higher value. A general note: Reporter assays use an easily measured gene product as a stand-in for the process of interest.

Assay [9] is described as follows: inhibitors of poly I:C-induced TLR3 signaling, primary screen, cell-based, poly I:C stimulus, luciferase, 10K MLSCN set (AID 602277;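 active = inhibition of the reporter signal at or above 50%; inactive = inhibition below 50%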). Particulars: HEK293-TLR3 RL24 IRF3 luciferase reporter, at 10 µM, stronger effect = higher value.

By inhibition is commonly meant the drop in the measured response relative to a control, in per cent. As to `O=C(CSc1ncn[nH]1)NC1CC2CCC1C2` (stereo not drawn), the cell count in assay [1] turned out to be 264. In addition, the inhibition is -16.8% (inactive) in [1], 56.4% (inactive) in [3], 2.17% (inactive) in assay [8] and 7.86% (inactive) in [9]. Besides, the inhibition of aggregation in assay [2] was 17% (inactive). Moreover, the nuclei count in assay [2] worked out at 80.8%; in assay [3], 53%. Besides, in assay [4], the fluorescence slope was -0.448 (inactive). Besides, the NADPH fluorescence slope in [5] was -3.5e-05 (inactive). For the same compound, the slope in [6] was 0.00492 (inactive). The result in assay [7] was inactive.

As to `Cc1cc(C)n2nc(SCC(=O)N(C)Cc3ccccc3)nc2n1`, in [1], the cell count came to 407. The inhibition is 7.4% (inactive) in assay [1], -18.9% (inactive) in [3], -13.5% (inactive) in assay [8] and -9.42% (inactive) in assay [9]. For the same compound, in [2], the inhibition of aggregation is -27.8% (inactive). The values for the nuclei count in assay [2] and in assay [3] were 116% and 115%, respectively. Also, the fluorescence slope in [4] was -0.435 (inactive). The NADPH fluorescence slope in assay [5] was -6.2e-06 (inactive). Moreover, the slope in assay [6] is 0.00539 (inactive). For the same compound, the compound was called inactive in assay [7].

Take `COCC(=O)n1nc(NCc2ccc(OC)cc2)nc1NCc1ccc(OC)cc1`: the cell count in assay [1] was found to be 614. In addition, the inhibition is 2% (inactive) in assay [1], -25.2% (inactive) in assay [3], 10.6% (inactive) in assay [8] and 8.87% (inactive) in assay [9]. Besides, in [2], the inhibition of aggregation was -19.7% (inactive). In addition, the nuclei count in assay [2] was 101%; in [3], 96.2%. Besides, the fluorescence slope in assay [4] is -0.377 (inactive). The NADPH fluorescence slope in assay [5] is -6e-05 (inactive). In assay [6], the slope was 0.00518 (inactive). Also, the compound was classed as inactive in assay [7].

Regarding `O=C(O)c1ccc(C2SCC(=O)N2Cc2ccccc2)cc1` (stereo not drawn), the cell count in [1] was 323. For the same compound, the inhibition in assay [1] was -0.4% (inactive); in [3], 7.3% (inactive); in assay [8], -6.17% (inactive); in assay [9] it was 0.315% (inactive). In assay [2], the inhibition of aggregation is 15.9% (inactive). Besides, the nuclei count was determined as 57.9% in assay [2] and 101% in assay [3]. Besides, the fluorescence slope in assay [4] was -0.382 (inactive). For the same compound, in [5], the NADPH fluorescence slope was 1.2e-05 (inactive). In addition, the slope in assay [6] was 0.00611 (inactive). In addition, the compound was called inactive in assay [7].

Turning to `Cc1cc(=O)n2[nH]c(-c3ccc(Cl)cc3)cc2n1`, the cell count in assay [1] stood at 540. Besides, the inhibition was -2.9% (inactive) in [1], 46.6% (inactive) in assay [3], -16.8% (inactive) in [8] and -40.2% (inactive) in [9]. The inhibition of aggregation in assay [2] was 0% (inactive). In addition, the nuclei count in [2] came to 87.6%; in assay [3], 69.3%. In addition, the fluorescence slope in assay [4] is -0.42 (inactive). Moreover, the NADPH fluorescence slope in assay [5] was -3.9e-05 (inactive). In addition, the slope in [6] was 0.0052 (inactive). Also, the result in [7] was inactive.

For `CCCCCCn1c(CN2CCN(Cc3ccccc3)CC2)nc2c1c(=O)n(C)c(=O)n2C`, the cell count in [1] is 255. The inhibition in [1] is -15.1% (inactive); in [3], 24.2% (inactive); in assay [8], 23% (inactive); in assay [9] it was 17.3% (inactive). For the same compound, the inhibition of aggregation in assay [2] is 9.8% (inactive). The nuclei count in assay [2] came to 84.1%; in [3], 64%. Further, in [4], the fluorescence slope was -0.43 (inactive). The NADPH fluorescence slope in assay [5] was -5.6e-05 (inactive). Besides, the slope in [6] is 0.00491 (inactive). Besides, the call in assay [7] was inactive.

Turning to `CCN(C(=O)c1cccs1)c1nnc(-c2ccncc2)s1`, the cell count in assay [1] came out at 737. The inhibition is -7.1% (inactive) in [1], -80% (inactive) in [3], -7.04% (inactive) in assay [8] and -41.1% (inactive) in [9]. In [2], the inhibition of aggregation is -14.4% (inactive). Moreover, the figures for the nuclei count in assay [2] and in assay [3] were 104% and 115%, respectively. The fluorescence slope in [4] was -0.374 (inactive). In addition, the NADPH fluorescence slope in assay [5] is -7.1e-05 (inactive). The slope in assay [6] is 0.00498 (inactive). The outcome in assay [7] was inactive.

As to `Cc1cc(NC(=O)CSc2nc(C3CC3)nc3sc4c(c23)CCC(C)C4)no1` (stereo not drawn), in assay [1], the cell count is 321. Also, the inhibition was -1.3% (inactive) in [1], -43% (inactive) in assay [3], -13.4% (inactive) in assay [8] and -24.3% (inactive) in assay [9]. Also, the inhibition of aggregation in [2] was 0.7% (inactive). For the same compound, the nuclei count in assay [2] amounted to 75.3%; in assay [3] it was 113%. Moreover, the fluorescence slope in assay [4] is -0.394 (inactive). For the same compound, the NADPH fluorescence slope in [5] was -5.2e-05 (inactive). The slope in assay [6] was 0.00786 (inactive). Further, the outcome in assay [7] was inactive.

Turning to `Cc1cc(C)cc(N2C(=O)C3C4C=CC(C4)C3C2=O)c1` (stereo not drawn), the cell count in [1] came to 643. Moreover, the inhibition in [1] is -4.8% (inactive); in [3], 28% (inactive); in assay [8] it was 13.3% (inactive); in [9] it was 14.4% (inactive). In addition, the inhibition of aggregation in [2] was -4.9% (inactive). Moreover, the values for the nuclei count in [2] and in assay [3] were 98.2% and 99.1%, respectively. The fluorescence slope in assay [4] was -0.451 (inactive). Besides, the NADPH fluorescence slope in assay [5] is -4.1e-05 (inactive). Moreover, in assay [6], the slope is 0.00599 (inactive). Besides, the outcome in [7] was inactive.

With `CCOC(=O)C1CCCN(C(=O)Cc2ccc(OC)c(OC)c2)C1` (stereo not drawn), in assay [1], the cell count was determined as 705. Further, the inhibition in assay [1] is 2.6% (inactive); in [3], -124% (inactive); in assay [8], 18.6% (inactive); in assay [9] it was 17.7% (inactive). Also, in assay [2], the inhibition of aggregation was 2.1% (inactive). In addition, the nuclei count in [2] is 100%; in assay [3] it was 104%. In assay [4], the fluorescence slope is -0.443 (inactive). The NADPH fluorescence slope in assay [5] is -4.9e-05 (inactive). Also, the slope in assay [6] is 0.00479 (inactive). In [7], the outcome was inactive.

Regarding `CCOC(=O)c1cc(-c2ccccc2)sc1N`, the cell count in [1] was 389. The inhibition in assay [1] was -0.7% (inactive); in assay [3] it was -104% (inactive); in assay [8], -40.8% (inactive); in assay [9], -102% (inactive). For the same compound, the inhibition of aggregation in [2] was 3.4% (inactive). Further, the nuclei count worked out at 102% in assay [2] and 107% in assay [3]. Moreover, the fluorescence slope in [4] is -0.351 (inactive). Further, the NADPH fluorescence slope in [5] was -2e-05 (inactive). Further, the slope in assay [6] is 0.0052 (inactive). For the same compound, in [7], the outcome was inactive.

With `O=C(c1ccc2snnc2c1)N1CCOCC1`, the cell count in [1] turned out to be 370. For the same compound, the inhibition in assay [1] was 6.3% (inactive); in [3] it was -50.1% (inactive); in assay [8], 10.1% (inactive); in [9] it was 13.9% (inactive). Further, the inhibition of aggregation in assay [2] was -11.2% (inactive). In addition, the values for the nuclei count in [2] and in assay [3] were 107% and 117%, respectively. The fluorescence slope in assay [4] is -0.371 (inactive). Moreover, the NADPH fluorescence slope in assay [5] was -4.9e-05 (inactive). Besides, in assay [6], the slope was 0.00486 (inactive). For the same compound, the outcome in [7] was inactive.

For the compound `Cc1cccc(NC(=O)CC2CCC2)c1`, the cell count in [1] amounted to 362. Besides, the inhibition in assay [1] is -4.1% (inactive); in assay [3] it was 40.7% (inactive); in assay [8], 3.07% (inactive); in assay [9] it was -0.215% (inactive). In addition, the inhibition of aggregation in [2] is 3% (inactive). The values for the nuclei count in assay [2] and in [3] were 97.1% and 71.8%, respectively. The fluorescence slope in [4] was -0.435 (inactive). In addition, in assay [5], the NADPH fluorescence slope was -2.3e-05 (inactive). The slope in [6] is 0.00515 (inactive). In assay [7], the result was inactive.

Take `CCOC(=O)N1CCC(NC(=O)Cn2cc3c(n2)CCC(C)C3)CC1` (stereo not drawn): the cell count in assay [1] was 420. The inhibition in [1] was -11.9% (inactive); in [3], -5.4% (inactive); in [8], -10.4% (inactive); in assay [9], -9.33% (inactive). The inhibition of aggregation in [2] is 0.7% (inactive). The values for the nuclei count in assay [2] and in [3] were 108% and 101%, respectively. In addition, the fluorescence slope in assay [4] was -0.479 (inactive). In addition, the NADPH fluorescence slope in assay [5] was 1.7e-05 (inactive). The slope in assay [6] was 0.0047 (inactive). Besides, in assay [7], the call was inactive.
